tested on: Amaranthus retroflexus; experiment: Herbicidal activity against Amaranthus retroflexus assessed as inhibition of fresh weed plant weight at 1500 g/ha using post-emergence treatment protocol; assay type: functional
In short: (§1)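 Test compounds made up as emulsions by dissolving in 100 µL N,N-dimethylformamide, then adding a little Tween 20 and water. For post-emergence, weed seedlings at one leaf and one stem were sprayed at the same rates as the pre-emergence test. Fresh weight was recorded 15 days after treatment and expressed as percent inhibition versus controls. All treatments were run in triplicate.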

Row | SMILES | inhibition at 1500 g/ha [%]
1 | C#CCN1C(=O)COc2cc(F)c(-n3nnc4nn(CC=C)cc4c3=O)cc21 | 100

tested on: Amaranthus retroflexus; experiment: Herbicidal activity against Amaranthus retroflexus assessed as inhibition of fresh weed plant weight at 187.5 g/ha using pre-emergence treatment protocol; assay type: functional

Row | SMILES | inhibition at 187.5 g/ha [%]
2 | C#CCN1C(=O)COc2cc(F)c(-n3nnc4nn(CC=C)cc4c3=O)cc21 | 100

tested on: Amaranthus retroflexus; experiment: Herbicidal activity against Amaranthus retroflexus assessed as inhibition of fresh weed plant weight at 93.75 g/ha using post-emergence treatment protocol; assay type: functional; in short: as §1

Row | SMILES | inhibition at 93.75 g/ha [%]
3 | C#CCN1C(=O)COc2cc(F)c(-n3nnc4nn(CC=C)cc4c3=O)cc21 | 30.6

tested on: Amaranthus retroflexus; experiment: Herbicidal activity against Amaranthus retroflexus assessed as inhibition of fresh weed plant weight at 750 g/ha using pre-emergence treatment protocol; assay type: functional; in short: as §1

Row | SMILES | inhibition at 750 g/ha [%]
4 | C#CCN1C(=O)COc2cc(F)c(-n3nnc4nn(CC=C)cc4c3=O)cc21 | 100

tested on: Brassica rapa subsp. oleifera; experiment: Herbicidal activity against Brassica rapa subsp. oleifera assessed as inhibition of fresh weed plant weight at 93.75 g/ha using pre-emergence treatment protocol; assay type: functional

Row | SMILES | inhibition at 93.75 g/ha [%]
5 | C#CCN1C(=O)COc2cc(F)c(-n3nnc4nn(CC=C)cc4c3=O)cc21 | 26

tested on: Echinochloa crus-galli; experiment: Herbicidal activity against Echinochloa crus-galli (barnyard grass) assessed as inhibition of fresh weed plant weight at 1500 g/ha using post-emergence treatment protocol; assay type: functional; in short: as §1

Row | SMILES | inhibition at 1500 g/ha [%]
6 | C#CCN1C(=O)COc2cc(F)c(-n3nnc4nn(CC=C)cc4c3=O)cc21 | 38.7

tested on: Brassica rapa subsp. oleifera; experiment: Herbicidal activity against Brassica rapa subsp. oleifera assessed as inhibition of fresh weed plant weight at 1500 g/ha using pre-emergence treatment protocol; assay type: functional

Row | SMILES | inhibition at 1500 g/ha [%]
7 | C#CCN1C(=O)COc2cc(F)c(-n3nnc4nn(CC=C)cc4c3=O)cc21 | 100

tested on: Amaranthus retroflexus; experiment: Herbicidal activity against Amaranthus retroflexus assessed as inhibition of fresh weed plant weight at 187.5 g/ha using post-emergence treatment protocol; assay type: functional; in short: as §1

Row | SMILES | inhibition at 187.5 g/ha [%]
8 | C#CCN1C(=O)COc2cc(F)c(-n3nnc4nn(CC=C)cc4c3=O)cc21 | 40.5

tested on: Echinochloa crus-galli; experiment: Herbicidal activity against Echinochloa crus-galli (barnyard grass) assessed as inhibition of fresh weed plant weight at 750 g/ha using pre-emergence treatment protocol; assay type: functional

Row | SMILES | inhibition at 750 g/ha [%]
9 | C#CCN1C(=O)COc2cc(F)c(-n3nnc4nn(CC=C)cc4c3=O)cc21 | 95.7

tested on: Echinochloa crus-galli; experiment: Herbicidal activity against Echinochloa crus-galli (barnyard grass) assessed as inhibition of fresh weed plant weight at 750 g/ha using post-emergence treatment protocol; assay type: functional; in short: as §1

Row | SMILES | inhibition at 750 g/ha [%]
10 | C#CCN1C(=O)COc2cc(F)c(-n3nnc4nn(CC=C)cc4c3=O)cc21 | 23.6

tested on: Digitaria sanguinalis; experiment: Herbicidal activity against Digitaria sanguinalis (hairy crabgrass) assessed as inhibition of fresh weed plant weight at 750 g/ha using pre-emergence treatment protocol; assay type: functional

Row | SMILES | inhibition at 750 g/ha [%]
11 | C#CCN1C(=O)COc2cc(F)c(-n3nnc4nn(CC=C)cc4c3=O)cc21 | 67.4

tested on: Echinochloa crus-galli; experiment: Herbicidal activity against Echinochloa crus-galli (barnyard grass) assessed as inhibition of fresh weed plant weight at 93.75 g/ha using post-emergence treatment protocol; assay type: functional; in short: as §1

Row | SMILES | inhibition at 93.75 g/ha [%]
12 | C#CCN1C(=O)COc2cc(F)c(-n3nnc4nn(CC=C)cc4c3=O)cc21 | 12.1

tested on: Amaranthus retroflexus; experiment: Herbicidal activity against Amaranthus retroflexus assessed as inhibition of fresh weed plant weight at 375 g/ha using pre-emergence treatment protocol; assay type: functional

Row | SMILES | inhibition at 375 g/ha [%]
13 | C#CCN1C(=O)COc2cc(F)c(-n3nnc4nn(CC=C)cc4c3=O)cc21 | 100

tested on: Digitaria sanguinalis; experiment: Herbicidal activity against Digitaria sanguinalis (hairy crabgrass) assessed as inhibition of fresh weed plant weight at 375 g/ha using post-emergence treatment protocol; assay type: functional; in short: as §1

Row | SMILES | inhibition at 375 g/ha [%]
14 | C#CCN1C(=O)COc2cc(F)c(-n3nnc4nn(CC=C)cc4c3=O)cc21 | 0

tested on: Brassica rapa subsp. oleifera; experiment: Herbicidal activity against Brassica rapa subsp. oleifera assessed as inhibition of fresh weed plant weight at 375 g/ha using post-emergence treatment protocol; assay type: functional; in short: as §1

Row | SMILES | inhibition at 375 g/ha [%]
15 | C#CCN1C(=O)COc2cc(F)c(-n3nnc4nn(CC=C)cc4c3=O)cc21 | 38.9

tested on: Brassica rapa subsp. oleifera; experiment: Herbicidal activity against Brassica rapa subsp. oleifera assessed as inhibition of fresh weed plant weight at 1500 g/ha using post-emergence treatment protocol; assay type: functional; in short: as §1

Row | SMILES | inhibition at 1500 g/ha [%]
16 | C#CCN1C(=O)COc2cc(F)c(-n3nnc4nn(CC=C)cc4c3=O)cc21 | 70.9

tested on: Echinochloa crus-galli; experiment: Herbicidal activity against Echinochloa crus-galli (barnyard grass) assessed as inhibition of fresh weed plant weight at 187.5 g/ha using post-emergence treatment protocol; assay type: functional; in short: as §1

Row | SMILES | inhibition at 187.5 g/ha [%]
17 | C#CCN1C(=O)COc2cc(F)c(-n3nnc4nn(CC=C)cc4c3=O)cc21 | 14.7

tested on: Echinochloa crus-galli; experiment: Herbicidal activity against Echinochloa crus-galli (barnyard grass) assessed as inhibition of fresh weed plant weight at 93.75 g/ha using pre-emergence treatment protocol; assay type: functional

Row | SMILES | inhibition at 93.75 g/ha [%]
18 | C#CCN1C(=O)COc2cc(F)c(-n3nnc4nn(CC=C)cc4c3=O)cc21 | 3.5

tested on: Amaranthus retroflexus; experiment: Herbicidal activity against Amaranthus retroflexus assessed as inhibition of fresh weed plant weight at 375 g/ha using post-emergence treatment protocol; assay type: functional; in short: as §1

Row | SMILES | inhibition at 375 g/ha [%]
19 | C#CCN1C(=O)COc2cc(F)c(-n3nnc4nn(CC=C)cc4c3=O)cc21 | 48.8

tested on: Echinochloa crus-galli; experiment: Herbicidal activity against Echinochloa crus-galli (barnyard grass) assessed as inhibition of fresh weed plant weight at 187.5 g/ha using pre-emergence treatment protocol; assay type: functional; in short: as §1

Row | SMILES | inhibition at 187.5 g/ha [%]
20 | C#CCN1C(=O)COc2cc(F)c(-n3nnc4nn(CC=C)cc4c3=O)cc21 | 13.3

Reference: ChEMBL document CHEMBL3044834, “Novel protoporphyrinogen oxidase inhibitors: 3H-pyrazolo[3,4-d][1,2,3]triazin-4-one derivatives” (J Agric Food Chem, 2008)
